Compound activity from PubChem.
T cruzi repl = T. cruzi replication inhibition | T. cruzi beta-gal in NIH3T3, luminescence, 90 h | inhibition, % (concentration not given with the values) | actives 1.4% (n = 300,000);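 active = mean inhibition across valid replicates above about 55%, limit read from the data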;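 also: signal also drops with host cell toxicity which is not excluded here; higher percent means less beta-gal luminescence so fewer parasites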
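System: NIH/3T3 fibroblasts plus reporter T. cruzi. Medium: DMEM plus 2% FBS. Probe or stimulus: 5000 reporter trypomastigotes per well. Compound: single 50 nL compound addition per well in DMSO. Incubation: co-culture of at least 90 h after 3 h attachment. Detection: GalScreen β-gal luminescence, detergent lysis, 60 min. Evaluation: parasite load inhibition, %.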
Lipid droplet = hepatic lipid droplet formation modulation; AML12 mouse hepatocytes, oleate lipid droplets, BODIPY imaging; inhibition, % at 6.5 µM; actives 0.4% (n = 240,000); AID 1656;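 active = lipid droplet intensity inhibited by at least 50%, with more than 500 cells counted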
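Technique: fluorescence imaging, 20x objective, two fields per well / Assay system: AML12 hepatocytes (mouse) / Measure: % inhibition of lipid droplet signal / Doses: 6.5 µM single-point dosing / Incubation: overnight exposure / Reagent: 100 µM oleic acid challenge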
MPTP inh = inhibitors of mitochondrial permeability transition pore; isolated mouse mitochondria, Ca2+ swelling absorbance, 30 min; inhibition, % at 10 µM; actives 1.4% (n = 360,000);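 active = inhibition of 50% or more, scaled per plate between neutral and stimulator controls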
Lmaj promast = Leishmania major promastigote growth inhibition. Leishmania major promastigotes, resazurin fluorescence viability. actives 9% (n = 200,000). inhibition, % at 10 µM; in the data active = inhibition above about 50%;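 also: promastigotes grown with compound for 44 hours at 28 °C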
DTT redox prof = compounds producing H2O2 with reducing agent – biochemical, NIH compound library profiling, artefact control for MLSCN library redox annotation, primary screen; DTT-dependent redox cycling H2O2, phenol red/HRP absorbance; 100% = 100 µM peroxide control, 0% = buffer; activation, % at 10 µM; actives 0.03% (n = 200,000);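 active = activation of at least 50% relative to the plate's high and low controls in the primary single-dose screen; inactive = activation below 50%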;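 also: compound incubated with DTT at 0.8 mM final as the reducing agent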
Each line names hits and unclear results; the compound was inactive in the other large screens. The sample as a whole holds a higher share of hits than the screen did.

Cc1c(Cl)cccc1NC(=O)[C@@H](NC(=O)c1ccccc1Cl)C(C)C	Lmaj promast 73
COCc1cc(CN2CCCC(C(=O)c3cccc(C(F)(F)F)c3)C2)ccc1OC (stereo unspecified)	T cruzi repl 65.7, Lmaj promast 91.6
CC[n+]1c(/C=C/Nc2ccccc2)sc2ccccc21	Lmaj promast 98.8 (no result: Lipid droplet)
COc1ccc(N2CCN(c3nc(NC(C)(C)C)nc(N4CCCCC4)n3)CC2)cc1	Lmaj promast 97
CC(=O)Nc1ccc(S(=O)(=O)N(C)CC(=O)Nc2ccc(Br)cc2F)cc1	none (no result: Lipid droplet, Lmaj promast, DTT redox prof)
Cc1ccc([C@H]2C(C#N)=C(N)Oc3cc(C)oc(=O)c32)o1	Lmaj promast 100
Cc1cccc(C(=O)NC2CCN(C(=O)NCc3ccccc3)CC2)c1	none (no result: Lmaj promast, DTT redox prof)
O=C(NC(=S)N1CCCc2ccccc21)c1ccc(Cl)cc1	Lmaj promast 64 (no result: T cruzi repl)
O=C(c1ccc2c3c(cccc13)CC2)C1CCCN(Cc2cccnc2)C1 (stereo unspecified)	T cruzi repl 62, Lmaj promast 96
O=C1[C@H](Cc2ccccc2)NCCCC[C@H](c2ccco2)N1Cc1ccccc1	none (no result: T cruzi repl, Lipid droplet, Lmaj promast, DTT redox prof)
CN(CC/C=C1/c2ccccc2CSc2ccccc21)CCCO	Lmaj promast 56
CCNC(=O)N1CCCC(C(=O)c2ccc(OC)c(OC)c2)C1 (stereo unspecified)	none
CCC(c1nnnn1Cc1ccccc1)N(Cc1ccco1)Cc1cc2cc(OC)ccc2[nH]c1=O (stereo unspecified)	none (no result: Lipid droplet)
CC(=O)OCC=C1CCC2C3CC(C)C4=CC(=O)CCC4(C)C3C(O)CC12C (stereo unspecified)	none (no result: T cruzi repl, Lipid droplet, Lmaj promast, DTT redox prof)
CCOc1cc(/C=N/NC(=O)C(=O)NCCCOC(C)C)cc(Br)c1O	Lmaj promast 69.5
COc1cc(/C=C/c2ccc3cccc(O)c3n2)c(Br)cc1O	T cruzi repl 56 (no result: Lmaj promast, DTT redox prof)
Cc1ccc(CNc2ccc3c(c2)OCO3)c(C)c1	Lmaj promast 99 (no result: MPTP inh)
COC(=O)C1=C(O)C(C(=O)OC)C(c2ccc(C)cc2)C(C#N)(C#N)C1c1ccc(C)cc1 (stereo unspecified)	Lmaj promast 61
O=C(CC1(O)C(=O)Nc2ccc(Br)cc21)c1ccccc1 (stereo unspecified)	none (no result: T cruzi repl, Lipid droplet, Lmaj promast, DTT redox prof)
O=C(/C=C/c1ccc(O)c(O)c1)c1ccc(S(=O)(=O)N2CCCCCC2)cc1	Lmaj promast 95
CCOC(=O)c1c(NC(=O)Cn2cnc([N+](=O)[O-])n2)sc2c1CCCC2	T cruzi repl 64, Lmaj promast 92
CCOC(=O)C1(Cc2ccccc2C(F)(F)F)CCN(C2CCSC2)CC1 (stereo unspecified)	Lmaj promast 52
CCN(CC)S(=O)(=O)c1ccc(C(=O)OCC(=O)c2ccc3c(c2)NC(=O)CO3)cc1	none (no result: Lipid droplet)
COc1ccc(C(NC(C)=O)c2nccc3cc(OC)c(OC)cc23)cc1OC (stereo unspecified)	none (no result: Lmaj promast, DTT redox prof)
CC(=O)Nc1ccc(-c2ccnc3c2CC(C(=O)NCCC(F)(F)F)O3)cc1 (stereo unspecified)	none (no result: T cruzi repl, Lipid droplet, Lmaj promast, DTT redox prof)
Cc1cc(C)c(S(=O)(=O)N2CCOC2CNC(=O)C(=O)NCCCN2CCOCC2)c(C)c1 (stereo unspecified)	none (no result: Lmaj promast, DTT redox prof)
CC(C)(CO)CNC1CCCN(C2Cc3ccccc3C2)C1 (stereo unspecified)	T cruzi repl 66 (no result: Lmaj promast, DTT redox prof)
CN1CCN(CCCC(=O)c2ccc(F)cc2)CC1	none (no result: Lipid droplet)
Cc1sc2nc(C3CC3)nc(N3CCN(C(=O)c4ccc(Cl)cc4)CC3)c2c1C	none (no result: Lmaj promast, DTT redox prof)
CC(=O)Nc1ccc(Oc2cncc(Cl)c2)nc1	none (no result: Lmaj promast, DTT redox prof)
CNc1cc(C)nc(-n2nc(C)cc2C)n1	none (no result: Lipid droplet)
CC(C)(C)NC(=O)[C@]1(C)CCC[C@@]2(C)C3CC[C@@]4(C)C[C@]3(CCC21)CC4=O (stereo partly specified)	none (no result: T cruzi repl, Lipid droplet, Lmaj promast, DTT redox prof)
CC(C)Cc1ccc(CN2CCCC(NC(=O)Cn3cnnn3)C2)cc1 (stereo unspecified)	T cruzi repl inconclusive (no result: Lmaj promast, DTT redox prof)
Cc1cc(-c2ccccc2)nc2cc(C(=O)N(Cc3ccccc3)Cc3ccccc3)nn12	Lmaj promast 53
CCCCCCCCOC(=O)/C=C/c1c(C)[nH]c(=O)[nH]c1=O	Lmaj promast 93.0
Cc1ccc(NC(=S)/N=C(\N)Nc2nc(C)c3cc(C)c(C)cc3n2)cc1C	T cruzi repl 61
COc1ccc(-c2nnn(CC(=O)N(Cc3ccc(F)cc3)C(C(=O)NC3CCCC3)c3ccc(F)cc3)n2)cc1 (stereo unspecified)	none (no result: Lipid droplet)
COc1ccc(C(=O)Oc2ccc(F)cc2C(=O)/C=C/c2ccc(OC)c(OC)c2)cc1	none
O=C(CCCSc1ccccc1)Nc1nc(-c2ccco2)c(-c2ccco2)s1	Lmaj promast 75
Oc1c(CN2CCN(c3ccccn3)CC2)cc(Cl)c2cccnc12	T cruzi repl 75, Lmaj promast 100
COc1ccc2cc3cc(C(=O)NCCN4CCc5ccccc5C4)sc3nc2c1	Lmaj promast 50
CCCCOc1ccccc1/C=N/NC(=O)CC#N	none
O=C(C[n+]1cc(-c2ccc(Cl)c(Cl)c2)n2c1CCC2)N1c2ccccc2Sc2ccccc21	T cruzi repl 55, Lmaj promast 54
COc1ccccc1C(=O)NCCC(=O)NCc1ccccn1	none (no result: T cruzi repl, Lipid droplet, Lmaj promast, DTT redox prof)
Cn1c(NC(=O)C[n+]2cc(-c3ccc(Cl)c(Cl)c3)n3c2CCC3)cc(=O)n(C)c1=O	Lmaj promast 88
SC(COCc1ccccc1)CN1CCN(Cc2ccc3c(c2)OCO3)CC1 (stereo unspecified)	T cruzi repl 55, Lmaj promast 58
CCOc1ccc(C(=O)N[C@H](C(=O)Nc2cccc(S(=O)(=O)N3CCOCC3)c2)C(C)C)cc1	none (no result: T cruzi repl, Lipid droplet, Lmaj promast, DTT redox prof)
CCCCNCCOc1ccccc1-c1ccccc1	Lmaj promast 97.4
COCCCNCCCOc1ccc(Cl)cc1Br	Lmaj promast 88 (no result: Lipid droplet)
COc1cc2ccccc2cc1C(=O)NNC(=O)c1ccccc1O	T cruzi repl 57 (no result: Lmaj promast, DTT redox prof)
COc1ccc(OCC(=O)N2c3ccccc3CCc3ccccc32)cc1	none
CC1(C)CC(=O)C2=C(C1)Nc1cc3c(cc1C2c1ccc2c(c1)OCO2)OCO3 (stereo unspecified)	Lmaj promast 99 (no result: Lipid droplet)
O=C(NCC1(c2ccccc2)CCOCC1)c1cccs1	none (no result: Lipid droplet)
CCN(CC)C(=O)CSc1nnc(-c2ccccn2)n1Cc1ccccc1	none (no result: Lmaj promast, DTT redox prof)
Cc1ccc(NC(=O)CNC2CCCCC2)cc1Cl	none (no result: Lmaj promast, DTT redox prof)
c1ccc2c(c1)nc(CN1CCOCC1)n1c3ccccc3nc21	none
CCCOc1ccc(NC(=O)CC2C(=O)N(CC)C(=S)N2Cc2cccs2)cc1 (stereo unspecified)	none (no result: Lipid droplet)
O=C(C1CCCN(Cc2cccc(Cl)c2)C1)N1CCCCC1 (stereo unspecified)	T cruzi repl 66 (no result: Lipid droplet, Lmaj promast, DTT redox prof)
C=CCn1c(N)c(C(=O)OC(C)CC)c2nc3ccccc3nc21 (stereo unspecified)	Lmaj promast 100 (no result: Lipid droplet)
COc1ccc(/C=N/NC(=S)Nc2ccccc2[N+](=O)[O-])cc1O	Lmaj promast 57
CC1CCN(CCOCCOc2ccccc2-c2ccccc2)CC1	Lmaj promast 82.7
FC(F)(F)c1cccc(Cn2c3[n+](c4ccc(C(F)(F)F)cc42)CCCCC3)c1	none
COc1ccc(CNCC(O)(c2ccccc2)c2ccccc2)cc1	none (no result: Lmaj promast, DTT redox prof)
